Key:
Thymidylate kinase = target: T1, Thymidylate kinase (Mycobacterium tuberculosis, UniProt P9WKE1); test: Inhibition of Mycobacterium tuberculosis TMPK expressed in Escherichia coli by spectrophotometric assay
T1 sequence (P9WKE1 whole entry): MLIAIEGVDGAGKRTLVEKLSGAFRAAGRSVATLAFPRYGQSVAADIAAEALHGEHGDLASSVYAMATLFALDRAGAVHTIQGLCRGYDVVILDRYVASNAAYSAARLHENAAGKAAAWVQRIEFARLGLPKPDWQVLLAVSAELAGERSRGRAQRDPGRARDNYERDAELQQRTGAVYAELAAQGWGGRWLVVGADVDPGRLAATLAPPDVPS
Method in brief: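 Recombinant mycobacterial and human TMPK, both expressed in E. coli, run in an NADH-coupled assay (pyruvate kinase, lactate dehydrogenase, nucleoside diphosphate kinase, 2 units each) read at 334 nm. ATP 0.5 mM and dTMP 0.05 mM held constant; analogues 0.01–2 mM; Ki determined for each enzyme.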

[1] = Inhibition of human TMPK expressed in Escherichia coli by spectrophotometric assay
[2] = Cytotoxicity against Vero cells at 100 uM after 3 days; format: cell-based; details: chlorocebus sabaeus
Method in brief: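 Confluent Vero monolayers given serial compound dilutions; incubated 3 days at 37°C, humidified CO2 atmosphere; cultures inspected microscopically for altered morphology. MCC = concentration causing microscopic alteration of mock-infected cultures at day 3.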

[3] = system: Mycobacterium tuberculosis; test: Growth inhibition of Mycobacterium tuberculosis H37Rv at 6.25 ug/mL by MABA assay; format: functional
Method in brief: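 Single-concentration screen in BACTEC 12B medium using the Microplate Alamar Blue Assay; percent inhibition recorded.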

SMILES	Ki (Thymidylate kinase) [µM]	Ki [1] [µM]	MCC at 72 h, up to 100 µM [2] [µM]	inhibition at 6.25 µg/mL [3] [%]
Cc1cn([C@@H]2C[C@H](O)[C@@H](CNC(=S)NCCc3ccccc3)O2)c(=O)[nH]c1=O	3.8	> 800	> 100	
Cc1cn([C@@H]2C[C@H](O)[C@@H](CNC(=S)Nc3ccc(Cl)c(Cl)c3)O2)c(=O)[nH]c1=O	1	274	> 100	38
Cc1cn([C@@H]2C[C@H](O)[C@@H](CNC(=S)Nc3ccc(N4CCOCC4)cc3)O2)c(=O)[nH]c1=O	19.2			
Cc1cn([C@@H]2C[C@H](O)[C@@H](CNC(=S)NC34CC5CC(CC(C5)C3)C4)O2)c(=O)[nH]c1=O	15		> 100	
Cc1cn([C@@H]2C[C@H](O)[C@@H](CNC(=O)c3ccccc3)O2)c(=O)[nH]c1=O	35			
Cc1cn(COCCNC(=S)Nc2ccccc2)c(=O)[nH]c1=O	260		> 100	
Cc1cn([C@@H]2C[C@H](O)[C@@H](CN=[N+]=[N-])O2)c(=O)[nH]c1=O	26.5			
Cc1cn([C@H]2C[C@H](CNC(=S)Nc3ccc(Cl)cc3)[C@@H](CO)O2)c(=O)[nH]c1=O	21		> 100	
COc1ccc(NC(=S)NC[C@H]2C[C@H](n3cc(C)c(=O)[nH]c3=O)O[C@@H]2CO)cc1	46		> 100	
Cc1cn([C@H]2C[C@H](CNC(=S)Nc3ccc(Cl)c(Cl)c3)[C@@H](CO)O2)c(=O)[nH]c1=O	7.2		> 100	
Cc1cn([C@H]2C[C@H](CNC(=S)Nc3ccc(OCc4ccccc4)cc3)[C@@H](CO)O2)c(=O)[nH]c1=O	12		> 100	
Cc1cn([C@@H]2C[C@H](O)[C@@H](CNC(=S)NC(=O)c3ccccc3)O2)c(=O)[nH]c1=O	7.2			
Cc1cn([C@@H]2C[C@H](O)[C@@H](CNC(=S)NCc3ccccc3)O2)c(=O)[nH]c1=O	5.4			
Cc1cn([C@@H]2CC[C@@H](CNC(=S)Nc3ccc(Cl)c(C(F)(F)F)c3)O2)c(=O)[nH]c1=O	2.3	> 500		34
Cc1cn([C@@H]2C[C@H](O)[C@@H](CNC(=O)Nc3ccc(Cl)c(Cl)c3)O2)c(=O)[nH]c1=O	1.1	116		41
Cc1cn([C@@H]2C[C@@H](CNC(=O)NC[C@H]3C[C@H](n4cc(C)c(=O)[nH]c4=O)O[C@@H]3CO)[C@H](CO)O2)c(=O)[nH]c1=O	37	> 1000		

SMILES	Ki (Thymidylate kinase) [µM]	Ki [1] [µM]	MCC at 72 h, up to 100 µM [2] [µM]	inhibition at 6.25 µg/mL [3] [%]
Cc1cn([C@@H]2C[C@H](O)[C@@H](CNC(=O)Nc3ccc(Cl)c(C(F)(F)F)c3)O2)c(=O)[nH]c1=O	1.9	166		49
Cc1cn([C@H]2C[C@H](CNC(=S)Nc3ccccc3)[C@@H](CO)O2)c(=O)[nH]c1=O	69			
Cc1cn([C@@H]2C[C@H](O)[C@@H](CNC(=S)Nc3ccc(Cl)c(C(F)(F)F)c3)O2)c(=O)[nH]c1=O	0.6	362	> 100	39
COc1ccc(NC(=S)NC[C@H]2O[C@H](n3cc(C)c(=O)[nH]c3=O)C[C@@H]2O)cc1	10			
Cc1cn([C@@H]2C[C@H](O)[C@@H](CNC(=S)NCc3ccc(Cl)c(C(F)(F)F)c3)O2)c(=O)[nH]c1=O	2.6	50	> 100	
Cc1cn([C@@H]2C=C[C@@H](CNC(=S)Nc3ccc(Cl)c(C(F)(F)F)c3)O2)c(=O)[nH]c1=O	3.8	190		55
Cc1cn([C@@H]2C[C@H](O)[C@@H](CNC(=S)Nc3ccccc3)O2)c(=O)[nH]c1=O	16		> 100	
Cc1ccc(NC(=S)NC[C@H]2O[C@H](n3cc(C)c(=O)[nH]c3=O)C[C@@H]2O)cc1	7.8			
Cc1ccc(NC(=S)NC[C@H]2C[C@H](n3cc(C)c(=O)[nH]c3=O)O[C@@H]2CO)cc1	36		> 100	
Cc1cn([C@@H]2C[C@H](O)[C@@H](CNC(=S)NCCc3ccc(Cl)c(Cl)c3)O2)c(=O)[nH]c1=O	2.2	79	> 100	
Cc1cn([C@@H]2C[C@H](O)[C@@H](CNC(=S)Nc3ccc4c(c3)C(=O)OC43c4ccc(O)cc4Oc4cc(O)ccc43)O2)c(=O)[nH]c1=O	5.4			
Cc1cn(COCCNC(=S)Nc2ccc(Cl)c(C(F)(F)F)c2)c(=O)[nH]c1=O	37		100	34
Cc1cn([C@@H]2C[C@H](O)[C@@H](CNC(=S)NC(c3ccccc3)c3ccccc3)O2)c(=O)[nH]c1=O	4.9	> 500	> 100	
Cc1cn([C@@H]2C[C@H](O)[C@@H](CN)O2)c(=O)[nH]c1=O	16			
Cc1cn([C@H]2C[C@H](CNC(=S)Nc3ccc(Cl)c(C(F)(F)F)c3)[C@@H](CO)O2)c(=O)[nH]c1=O	5	> 1000	> 100	
Cc1cn([C@@H]2C[C@H](O)[C@@H](CNC(=S)Nc3ccc(Cl)cc3)O2)c(=O)[nH]c1=O	3.2	> 1000		

From ChEMBL document CHEMBL1137559, “Rational design of 5'-thiourea-substituted alpha-thymidine analogues as thymidine monophosphate kinase inhibitors capable of inhibiting mycobacterial growth” (J Med Chem, 2007)
